Calls of active or inactive are those of the source.
Experiments:
Mus musculus [1] = experiment: Toxicity against Swiss albino mouse assessed as mortality at 30 to 100 mg/kg, ip; type: organism-based; parameters: dose 30-100 mg/kg, route intraperitoneal; conditions: in vivo
Method in brief: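 Adult male Swiss albino mice (18–25 g; 12 h light/dark cycle, free food and water) were dosed ip at 30 and 100 mg/kg in 30% PEG 400 and 10% water, 0.01 mL/g body weight. Testing was at 0.5 and 4 h in the MES, scPTZ and RotoRod assays, with deaths recorded during these assays.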

Mus musculus [2] = experiment: Anticonvulsant activity in ip dosed Swiss albino mouse assessed as time of maximal protection against maximal electric shock-induced tonic-clonic seizures; type: functional
Method in brief: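 Ip-dosed male Swiss albino mice (vehicle 30% PEG 400/10% water) tested in the MES test (ear-clip electroshock, endpoint abolition of hind-limb tonic extension) at several times after dosing. The maximal time effect is the time of peak protection.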

Mus musculus [3] = experiment: Anticonvulsant activity in ip dosed Swiss albino mouse assessed as protection against maximal electric shock-induced tonic-clonic seizures measured up to 4 hrs; type: functional
Method in brief: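 Male Swiss albino mice given test substances ip in 30% PEG 400/10% water. Various doses, each group of six mice, tested by MES at the maximal time effect. Protection means no hind-limb tonic extension after ear-clip electroshock. ED50 and 95% confidence intervals computed by the Litchfield–Wilcoxon method.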

Mus musculus [4] = experiment: Neurotoxicity against Swiss albino mouse at 100 mg/kg, ip measured after 4 hrs by rotarod test; type: toxicity, organism-based; parameters: dose 100 mg/kg, route intraperitoneal; conditions: in vivo
Method in brief: (§1)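 Male Swiss albino mice (18–25 g) dosed ip at 30 or 100 mg/kg in 30% PEG 400/10% water. Minimal neurotoxicity checked on the rotarod 0.5 and 4 h after dosing, as failure to keep balance on the rotating rod. Reported as affected/tested, 5 mice per group.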

Mus musculus [5] = experiment: Neurotoxicity against Swiss albino mouse at 30 mg/kg, ip measured after 4 hrs by rotarod test; type: toxicity, organism-based; parameters: dose 30 mg/kg, route intraperitoneal; conditions: in vivo; method in brief: as §1
Mus musculus [6] = experiment: Anticonvulsant activity in Swiss albino mouse assessed as protection against maximal electric shock-induced tonic-clonic seizures at 30 mg/kg, ip measured after 0.5 hrs relative to control; type: functional, organism-based; parameters: dose 30 mg/kg
Method in brief: (§2)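 Adult male Swiss albino mice (18–25 g) dosed ip with 30 or 100 mg/kg in 30% PEG 400/10% water, 0.01 mL/g. MES tested 0.5 and 4 h later: electroshock via ear clips. Protection means no hind-limb tonic extension. Result reported as mice protected out of mice tested (3 per group).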

Mus musculus [7] = experiment: Anticonvulsant activity in Swiss albino mouse assessed as protection against maximal electric shock-induced tonic-clonic seizures at 100 mg/kg, ip measured after 0.5 hrs relative to control; type: functional; method in brief: as §2
Mus musculus [8] = experiment: Anticonvulsant activity in Swiss albino mouse assessed as protection against maximal electric shock-induced tonic-clonic seizures at 30 mg/kg, ip measured after 4 hrs relative to control; type: functional; method in brief: as §2
Mus musculus [9] = experiment: Anticonvulsant activity in Swiss albino mouse assessed as protection against maximal electric shock-induced tonic-clonic seizures at 100 mg/kg, ip measured after 4 hrs relative to control; type: functional, organism-based; parameters: dose 100 mg/kg; method in brief: as §2
Mus musculus [10] = experiment: Anticonvulsant activity in Swiss albino mouse assessed as protection against scPTZ-induced tonic-clonic seizures at 30 mg/kg, ip measured after 0.5 hrs relative to control; type: functional, organism-based; parameters: dose 30 mg/kg
Method in brief: (§3)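 Adult male Swiss albino mice (18–25 g) given test substance ip at 30 or 100 mg/kg in 30% PEG 400/10% water. At 0.5 or 4 h, PTZ 85 mg/kg sc (0.5% in 0.9% saline) into the posterior midline. Mice observed 30 min. Protection means no threshold seizure, i.e. no clonic spasm lasting ≥5 s. Scored as protected/tested, 2 mice per group.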

Mus musculus [11] = experiment: Anticonvulsant activity in Swiss albino mouse assessed as protection against scPTZ-induced tonic-clonic seizures at 100 mg/kg, ip measured after 0.5 hrs relative to control; type: functional, organism-based; parameters: dose 100 mg/kg; method in brief: as §3
Mus musculus [12] = experiment: Anticonvulsant activity in Swiss albino mouse assessed as protection against scPTZ-induced tonic-clonic seizures at 30 mg/kg, ip measured after 4 hrs relative to control; type: functional, organism-based; parameters: dose 30 mg/kg; method in brief: as §3
Mus musculus [13] = experiment: Anticonvulsant activity in Swiss albino mouse assessed as protection against scPTZ-induced tonic-clonic seizures at 100 mg/kg, ip measured after 4 hrs relative to control; type: functional, organism-based; parameters: dose 100 mg/kg; method in brief: as §3
Mus musculus [14] = experiment: Neurotoxicity against Swiss albino mouse at 30 mg/kg, ip measured after 0.5 hrs by rotarod test; type: toxicity, organism-based; parameters: dose 30 mg/kg, route intraperitoneal; conditions: in vivo; method in brief: as §1
Mus musculus [15] = experiment: Neurotoxicity against Swiss albino mouse at 100 mg/kg, ip measured after 0.5 hrs by rotarod test; type: toxicity, organism-based; parameters: dose 100 mg/kg, route intraperitoneal; conditions: in vivo; method in brief: as §1
Mus musculus [16] = organism: Mus musculus; experiment: Ratio of phenytoin ED50 to compound ED50 for protection against maximal electric shock-induced tonic-clonic seizures in Swiss albino mouse; type: functional
Mus musculus [17] = organism: Mus musculus; experiment: Ratio of trimathadione ED50 to compound ED50 for protection against maximal electric shock-induced tonic-clonic seizures in Swiss albino mouse; type: functional
Mus musculus [18] = organism: Mus musculus; experiment: Ratio of valproic acid ED50 to compound ED50 for protection against maximal electric shock-induced tonic-clonic seizures in Swiss albino mouse; type: functional

SMILES | Activity (Mus musculus [1]) | Time (Mus musculus [2]) | ED50 (Mus musculus [3]) | Activity (Mus musculus [4]) | Activity (Mus musculus [5]) | Activity (Mus musculus [6]) | Activity (Mus musculus [7]) | Activity (Mus musculus [8]) | Activity (Mus musculus [9]) | Activity (Mus musculus [10]) | Activity (Mus musculus [11]) | Activity (Mus musculus [12]) | Activity (Mus musculus [13]) | Activity (Mus musculus [14]) | Activity (Mus musculus [15]) | Activity (Mus musculus [7]; route intraperitoneal) | Activity (Mus musculus [8]; route intraperitoneal) | Ratio ED50 (Mus musculus [16]) | Ratio ED50 (Mus musculus [17]) | Ratio ED50 (Mus musculus [18])
CC1(C)OS(=O)(=O)N(CCc2ccccc2)C1=O | Non-toxic | 2 h | 91.1 mg/kg | Non-toxic | Non-toxic | Active | Active | Active | Active | Active | Active | inactive | Active | Non-toxic | Non-toxic |  |  |  |  | 
CCCCNC(=O)C(O)(c1ccccc1)c1ccccc1 | Non-toxic |  |  | Non-toxic | Non-toxic | Active |  |  | Active | inactive | inactive | inactive | inactive | Non-toxic | Non-toxic | 100% | 100% |  |  | 
CCCCN1C(=O)C(C)(C)OS1(=O)=O | Non-toxic | 2 h | 0.06 mg/kg | Non-toxic | Non-toxic | Active | inactive | Active | Active | Active | inactive | Active | Active | Non-toxic | Non-toxic |  |  | 90 | 10000 | 4700
CC1(C)OS(=O)(=O)N(Cc2ccccc2)C1=O | Non-toxic | 4 h | 15.1 mg/kg | Non-toxic | Non-toxic | Active | Active |  | Active | inactive | Active | inactive | inactive | Non-toxic | Non-toxic |  | 100% |  | 40 | 19
CC(C)(O)C(=O)NC1CCCCC1 | Non-toxic | 0.5 h | 25.2 mg/kg | Non-toxic | Non-toxic | Active |  |  | Active | inactive | inactive | inactive | inactive | Non-toxic | Non-toxic | 100% | 100% |  |  | 
CC(C)(O)C(=O)NCCc1ccccc1 | Non-toxic | 1 h | 53.9 mg/kg | Non-toxic | Non-toxic | Active |  | Active | Active | inactive | Active | inactive | Active | Non-toxic | Non-toxic | 100% |  |  |  | 
CC(C)(O)C(=O)NCc1ccccc1 | Non-toxic | 0.25 h | 9.1 mg/kg | Non-toxic | Non-toxic | Active |  | Active | inactive | Active | Active | inactive | Active | Non-toxic | Non-toxic | 100% |  |  |  | 30
CCCCNC(=O)C(C)(C)O | Non-toxic | 6 h | 44.6 mg/kg | Non-toxic | Non-toxic | inactive |  | Active | Active | Active | inactive | Active | Active | Non-toxic | Non-toxic | 100% |  |  |  | 
CN1C(=O)OC(C)(C)C1=O [TRIMETHADIONE] |  | 0.5 h | 627 mg/kg |  |  |  |  |  |  |  |  |  |  |  |  |  |  |  |  | 
O=C1NC(=O)C(c2ccccc2)(c2ccccc2)N1 [PHENYTOIN] |  | 1 h | 5.54 mg/kg |  |  |  |  |  |  |  |  |  |  |  |  |  |  |  |  | 
CCCN1C(=O)C(C)(C)OS1(=O)=O | Non-toxic |  |  | Non-toxic | Non-toxic | Active | Active | inactive | Active | inactive | inactive | inactive | inactive | Non-toxic | Non-toxic |  |  |  |  | 
CCCNC(=O)C(C)(C)O | Non-toxic |  |  | Non-toxic | Non-toxic | Active | Active |  | inactive | inactive | inactive | inactive | inactive | Non-toxic | Non-toxic |  | 100% |  |  | 
